Activity calls are given as the source filed them. No cut-off for these calls is given here.
How the values were obtained:
[1] = Solubility in pH 7.0 buffer by nephelometry; type: physicochemical
[2] = Solubility in pH 7.4 buffer by nephelometry; type: physicochemical
Dipeptidyl peptidase 4 = Dipeptidyl peptidase 4 (Mus musculus, UniProt P28843); test: Inhibition of DPP4 in C57BL/6 mouse serum pre-incubated for 5 mins followed by Gly-Pro-7-AMC substrate addition by fluorescence based assay; type: cell-free
[3] = Solubility in pH 6.8 buffer by nephelometry; type: physicochemical
[4] = Apparent permeability from basolateral to apical side in human Caco2 cells at 20 uM incubated for […] by LC-MS/MS analysis; type: ADME, cell-based; settings: Caco-2
[5] = Efflux ratio in human Caco2 cells at 20 uM incubated for […] by LC-MS/MS analysis; type: ADME, cell-based; settings: Caco-2
[6] = Apparent permeability from apical to basolateral side in human Caco2 cells at 20 uM incubated for […] by LC-MS/MS analysis; type: ADME, cell-based; settings: Caco-2
[7] = Stability in human intestinal S9 fractions assessed as phase I and phase II enzymes-mediated generation of systemic metabolites at 0.1 uM incubated at 37 degC for 10 mins by LC-MS/MS analysis; type: ADME, subcellular, Intestine, S9 fraction; settings: s9, 10 min
[8] = Stability in mouse intestinal S9 fractions assessed as phase I and phase II enzymes-mediated generation of systemic metabolites at 0.1 uM incubated at 37 degC for 10 mins by LC-MS/MS analysis; type: ADME, subcellular, Intestine, S9 fraction; settings: s9, 10 min
Mus musculus [9] = test: Inhibition of ileum DPP4 in BALB/c mouse at 30 mg/kg, po after 8 hrs using Gly-Pro-7-AMC substrate by fluorescence based assay; type: functional, organism-based
Procedure, shortened: (§1)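 Mice were dosed orally at 30 mg/kg and intestinal DPPIV activity was measured 8 h later in three intestinal segments. Activity is expressed relative to a vehicle control group, with n = 6 per group. Data are mean ± SEM, compared with control by Student's t-test.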

Mus musculus [10] = test: Inhibition of colon DPP4 in BALB/c mouse at 30 mg/kg, po after 8 hrs using Gly-Pro-7-AMC substrate by fluorescence based assay; type: functional, organism-based; procedure, shortened: as §1
Mus musculus [11] = test: Inhibition of jejunum DPP4 in BALB/c mouse at 30 mg/kg, po after 8 hrs using Gly-Pro-7-AMC substrate by fluorescence based assay; type: functional, organism-based; procedure, shortened: as §1
[12] = Toxicity in ICR mouse assessed as effect on body weight at 1000 mg/kg, po administered as single dose after 4 days; settings: in vivo, 96 h
Hepatocyte = test: Cytotoxicity in mouse primary hepatocytes assessed as reduction in cell viability up to 200 uM incubated for 24 hrs by MTT assay; type: cell-based
[13] = Toxicity in ICR mouse assessed as effect on behavioral parameters at 1000 mg/kg, po administered as single dose after 4 days; settings: in vivo, 96 h
[14] = Selectivity index, ratio of IC50 for recombinant human DPP9 to IC50 for inhibition of DPP4 in C57BL/6 mouse serum
[15] = Toxicity in ICR mouse assessed as effect on clinical parameters at 1000 mg/kg, po administered as single dose after 4 days; settings: in vivo, 96 h
[16] = Toxicity in ICR mouse assessed as mouse survival at 1000 mg/kg, po administered as single dose after 4 days; settings: in vivo, 96 h
[17] = Selectivity index, ratio of IC50 for recombinant human DPP8 to IC50 for inhibition of DPP4 in C57BL/6 mouse serum
HEK293 = test: Cytotoxicity in HEK293 cells assessed as reduction in cell viability up to 200 uM incubated for 24 hrs by MTT assay; type: cell-based; settings: human, hek293, 24 h
HepG2 = test: Cytotoxicity in human HepG2 cells assessed as reduction in cell viability up to 200 uM incubated for 24 hrs by MTT assay; type: cell-based; settings: hepg2, 24 h

Dipeptidyl peptidase 4, sequence (P28843 whole entry): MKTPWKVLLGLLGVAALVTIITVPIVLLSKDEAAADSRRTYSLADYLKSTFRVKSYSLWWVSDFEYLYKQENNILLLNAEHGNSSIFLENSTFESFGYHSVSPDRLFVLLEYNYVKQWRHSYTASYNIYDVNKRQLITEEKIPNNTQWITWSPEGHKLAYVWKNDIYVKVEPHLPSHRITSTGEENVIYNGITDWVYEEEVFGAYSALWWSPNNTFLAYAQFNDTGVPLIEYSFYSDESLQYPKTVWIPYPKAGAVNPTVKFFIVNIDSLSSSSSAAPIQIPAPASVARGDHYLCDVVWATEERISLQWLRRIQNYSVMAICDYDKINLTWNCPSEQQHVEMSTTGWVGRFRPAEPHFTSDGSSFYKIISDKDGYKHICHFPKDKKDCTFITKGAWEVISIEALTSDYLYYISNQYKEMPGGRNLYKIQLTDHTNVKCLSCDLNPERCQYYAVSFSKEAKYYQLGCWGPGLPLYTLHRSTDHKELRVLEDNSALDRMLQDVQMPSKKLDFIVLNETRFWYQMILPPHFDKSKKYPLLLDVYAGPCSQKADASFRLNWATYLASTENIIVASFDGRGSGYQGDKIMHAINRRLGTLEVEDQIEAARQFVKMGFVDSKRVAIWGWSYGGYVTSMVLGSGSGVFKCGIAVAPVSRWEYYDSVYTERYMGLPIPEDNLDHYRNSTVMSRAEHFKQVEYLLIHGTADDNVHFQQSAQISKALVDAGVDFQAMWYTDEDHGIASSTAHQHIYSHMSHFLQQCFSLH

SMILES | solubility kinetic [1] | solubility kinetic [2] | IC50 (Dipeptidyl peptidase 4) | solubility kinetic [3] | Papp B→A at […], 20 µM [4] | efflux ratio at […], 20 µM [5] | Papp A→B at […], 20 µM [6] | Stability [7] | Stability [8] | other results
N[C@@H](CC(=O)NC1(c2nc3ccc(OCCCCCC(=O)NC[C@H](O)[C@@H](O)[C@@H](O)[C@H](O)CO)cc3s2)CCS(=O)(=O)CC1)Cc1cc(F)c(F)cc1F.O=C(O)C(F)(F)F | 20 to 50 µM | 20 to 50 µM | 3.5 nM | > 50 µM | 0.27 ×10⁻⁶ cm/s | 13 | 0.02 ×10⁻⁶ cm/s | – | – | –
C[C@]12CC[C@H]3[C@@H](CCC4=CC(=O)CC[C@@]43C)[C@@H]1CC[C@@H]2O [TESTOSTERONE] | – | – | – | – | – | – | – | Unstable | Unstable | –
N[C@@H](CC(=O)NC1(c2nc3ccc(OCCCCCC(=O)NCCS(=O)(=O)O)cc3s2)CCS(=O)(=O)CC1)Cc1cc(F)c(F)cc1F.O=C(O)C(F)(F)F | > 50 µM | > 50 µM | 2 nM | 20 to 50 µM | 0.59 ×10⁻⁶ cm/s | 295 | 0.002 ×10⁻⁶ cm/s | – | – | –
O=c1ccc2ccc(O)cc2o1 [UMBELLIFERONE] | – | – | – | – | – | – | – | Unstable | Unstable | –
N[C@@H](CC(=O)NC1(c2nc3ccc(OCCCCCCCCCCCC(=O)NC[C@H](O)[C@@H](O)[C@@H](O)[C@H](O)CO)cc3s2)CCS(=O)(=O)CC1)Cc1cc(F)c(F)cc1F | – | – | 168 nM | – | – | – | – | – | – | –
C[N+](C)(C)CCNC(=O)CCCCCCCCCCCOc1ccc2nc(C3(NC(=O)C[C@H](N)Cc4cc(F)c(F)cc4F)CCS(=O)(=O)CC3)sc2c1 | – | – | 116 nM | – | – | – | – | – | – | –
N[C@@H](CC(=O)NC1(c2nc3ccc(OCC(=O)NC[C@H](O)[C@@H](O)[C@@H](O)[C@H](O)CO)cc3s2)CCS(=O)(=O)CC1)Cc1cc(F)c(F)cc1F.O=C(O)C(F)(F)F | > 50 µM | > 50 µM | 2.2 nM | > 50 µM | 0.001 ×10⁻⁶ cm/s | 0.05 | 0.02 ×10⁻⁶ cm/s | – | – | –
N[C@@H](CC(=O)NC1(c2nc3ccc(OCCCCCCCCCCCC(=O)NCCS(=O)(=O)O)cc3s2)CCS(=O)(=O)CC1)Cc1cc(F)c(F)cc1F | – | – | 81.8 nM | – | – | – | – | – | – | –
C[N+](C)(C)CCNC(=O)COc1ccc2nc(C3(NC(=O)C[C@H](N)Cc4cc(F)c(F)cc4F)CCS(=O)(=O)CC3)sc2c1.O=C(O)C(F)(F)F.O=C([O-])C(F)(F)F | > 50 µM | > 50 µM | 1.4 nM | > 50 µM | 0.004 ×10⁻⁶ cm/s | 0.2 | 0.02 ×10⁻⁶ cm/s | Stable | Stable | inhibition (Mus musculus [9]): Active; inhibition (Mus musculus [10]): Active; inhibition (Mus musculus [11]): Active
N[C@@H](CC(=O)N1CCn2c(nnc2C(F)(F)F)C1)Cc1cc(F)c(F)cc1F [SITAGLIPTIN] | – | – | – | – | 12.2 ×10⁻⁶ cm/s | – | 0.25 ×10⁻⁶ cm/s | – | – | inhibition (Mus musculus [9]): Active; inhibition (Mus musculus [10]): Active; inhibition (Mus musculus [11]): Active
N[C@@H](CC(=O)NC1(c2nc3ccc(OCC(=O)NCCS(=O)(=O)O)cc3s2)CCS(=O)(=O)CC1)Cc1cc(F)c(F)cc1F.O=C(O)C(F)(F)F | > 50 µM | > 50 µM | 1.1 nM | > 50 µM | 0.01 ×10⁻⁶ cm/s | 0.3 | 0.04 ×10⁻⁶ cm/s | Stable | Stable | Activity [12]: Non-Toxic; Activity (Hepatocyte): Non-Toxic; inhibition (Mus musculus [9]): Active; Activity [13]: Non-Toxic; Ratio IC50 [14]: > 2000; Activity [15]: Non-Toxic; Activity [16]: Non-Toxic; inhibition (Mus musculus [10]): Active; inhibition (Mus musculus [11]): Active; Ratio IC50 [17]: > 2000; Activity (HEK293): Non-Toxic; Activity (HepG2): Non-Toxic
C[N+](C)(C)CCNC(=O)CCCCCOc1ccc2nc(C3(NC(=O)C[C@H](N)Cc4cc(F)c(F)cc4F)CCS(=O)(=O)CC3)sc2c1.O=C(O)C(F)(F)F.O=C([O-])C(F)(F)F | > 50 µM | > 50 µM | 3 nM | > 50 µM | 0.11 ×10⁻⁶ cm/s | 6 | 0.02 ×10⁻⁶ cm/s | – | – | –

Reference: ChEMBL document CHEMBL4334524, “Discovery of Highly Polar β-Homophenylalanine Derivatives as Nonsystemic Intestine-Targeted Dipeptidyl Peptidase IV Inhibitors” (J Med Chem, 2019)
